{"data": "Experimental data of several laboratories", "target": "G protein-coupled receptor kinase 5 (GRK5, Homo sapiens, UniProt P34947)", "note": "Protocols differ between the studies behind these lines."}
{"SMILES": "Cc1ccc(NC(=O)c2ccc(C)c(C(F)(F)F)c2)cc1C#Cc1nn(C2CCC(O)CC2)c2ncnc(N)c12 (centres unmarked)", "observed": "cell-free assay", "tested at": "10 µM", "quantity": "remaining signal", "value": "99%"}
{"SMILES": "CNC(=O)c1cc(Oc2ccc(NC(=O)Nc3ccc(Cl)c(C(F)(F)F)c3)cc2)ccn1", "observed": "enzyme activity", "mode": "inhibitor", "tested at": "0.3 µM", "quantity": "inhibition", "value": "7%"}
{"SMILES": "CCCS(=O)(=O)Nc1ccc(F)c(C(=O)c2c[nH]c3ncc(-c4ccc(Cl)cc4)cc23)c1F", "observed": "enzyme activity", "mode": "inhibitor", "tested at": "1 µM", "quantity": "inhibition", "value": "< 10%"}
{"SMILES": "O=C(Nc1cnn(-c2csc(C(=O)NC3COC3)c2)c1)Nc1ccccc1Cl", "observed": "enzyme activity", "mode": "inhibitor", "tested at": "5 µM", "quantity": "remaining activity", "value": "98%"}
{"SMILES": "CCN(CC)c1ccc(C2=NNC(=O)CC2C)cc1[N+](=O)[O-] (centres unmarked)", "observed": "enzyme activity", "mode": "inhibitor", "tested at": "10 µM", "quantity": "remaining activity", "value": "103%"}
{"SMILES": "CC(C)(C)c1nc2c(s1)c1nc(N)ncc1c1ccc(NS(=O)(=O)c3c(F)cccc3F)c(F)c12", "observed": "enzyme activity", "mode": "inhibitor", "method": "radiometric", "tested at": "1 µM", "quantity": "remaining activity", "value": "84%"}
{"SMILES": "COc1cc2ncnc(Nc3ccc(Oc4ccccc4)c(C)c3C)c2cc1OC", "observed": "enzyme activity", "mode": "inhibitor", "tested at": "1 µM", "quantity": "inhibition", "value": "0%"}
{"SMILES": "CN1CC(Oc2cnc(C#N)cc2-c2ccn3nc(NC(=O)C4CC4)cc3c2)C1", "observed": "enzyme activity", "mode": "inhibitor", "tested at": "1 µM", "quantity": "inhibition", "value": "3%"}
{"SMILES": "O=C1NC(=O)c2cc(Nc3ccc(F)cc3)c(Nc3ccc(F)cc3)cc21", "observed": "cell-free assay", "tested at": "0.5 µM", "quantity": "remaining signal", "value": "101%"}
{"SMILES": "Cc1sc(C(=O)NC2COC2)cc1-n1cc(NC(=O)Nc2c(F)cccc2Cl)cn1", "observed": "enzyme activity", "mode": "inhibitor", "tested at": "10 µM", "quantity": "remaining activity", "value": "113%"}
{"SMILES": "CC(C)(C)c1nc(-c2cccc(NS(=O)(=O)c3c(F)cccc3F)c2F)c(-c2ccnc(N)n2)s1", "observed": "enzyme activity", "mode": "inhibitor", "method": "radiometric", "tested at": "1 µM", "quantity": "remaining activity", "value": "85%"}
{"SMILES": "Cc1cnc(NC2CCOCC2)nc1-n1cnc(C(=O)NC(CN)c2cc(F)cc(Cl)c2)c1 (centres unmarked)", "observed": "enzyme activity", "mode": "inhibitor", "method": "radiometric", "tested at": "1 µM", "quantity": "remaining activity", "value": "96%"}
{"SMILES": "COc1cc(Cl)c(C(=O)N[C@@H](CN[C@H]2CC[C@@H](N)CC2)Cc2ccc(C#N)cc2)cc1-c1ccc(CN[C@H](C)c2ccc(C)cc2)o1", "observed": "enzyme activity", "mode": "inhibitor", "tested at": "1 µM", "quantity": "remaining activity", "value": "99%"}
{"SMILES": "Cc1ccc(C(=O)NCc2ccsc2)cc1C#Cc1cn(C(C)C)c2ncnc(N)c12", "observed": "enzyme activity", "mode": "inhibitor", "tested at": "1 µM", "quantity": "activity vs control", "value": "111%"}
{"SMILES": "COc1cc2ncnc(Nc3ccc(Oc4ccccc4)cc3C)c2cc1OC", "observed": "enzyme activity", "mode": "inhibitor", "tested at": "1 µM", "quantity": "inhibition", "value": "-2%"}
{"SMILES": "Cc1ccc(Nc2nccc(N(C)c3ccc4c(C)n(C)nc4c3)n2)cc1S(N)(=O)=O", "observed": "enzyme activity", "mode": "inhibitor", "tested at": "10 µM", "quantity": "inhibition", "value": "-10%"}
{"SMILES": "CCCOc1ccc(OC)c(F)c1C(=O)c1ccc(C(=O)N[C@@H]2CNC[C@H]2NC(=O)c2ccc3[nH]ncc3c2)cc1", "observed": "enzyme activity", "mode": "inhibitor", "tested at": "10 µM", "quantity": "remaining activity", "value": "114%"}
{"SMILES": "CC(C)(O)[C@H]1CC[C@H](Nc2ccc3ncc(-c4cccc(C(F)(F)F)c4)n3n2)CC1", "observed": "enzyme activity", "mode": "inhibitor", "tested at": "1 µM", "quantity": "remaining activity", "value": "95.1%"}
{"SMILES": "N#CCCc1ccc2c(c1)-c1[nH]c3ccc([N+](=O)[O-])cc3c1CC(=O)N2", "observed": "cell-free assay", "tested at": "0.5 µM", "quantity": "remaining signal", "value": "103%"}
{"SMILES": "Cc1cc(NC(=O)c2cccc3cc(-c4cccc5[nH]nc(N)c45)ccc23)ccc1F", "observed": "enzyme activity", "mode": "inhibitor", "tested at": "0.1 µM", "quantity": "activity vs control", "value": "112%"}
